Reference: ChEMBL document CHEMBL4052671, “Design, synthesis, and evaluation of DNA topoisomerase II-targeted nucleosides” (Bioorg Med Chem, 2017)
Blank lines part the entries; values can stand above or below the molecule they belong to. Active and inactive are the calls of the source. The calls are words filed in the database; no cut-off is given here.

How the values were obtained:
[1] = system: NCI-H226; assay: Growth inhibition of human NCI-H226 cells incubated for 48 hrs by sulforhodamine B assay; assay type: functional; conditions: NCI-H226, 48 h
[2] = system: SF-539; assay: Growth inhibition of human SF539 cells incubated for 48 hrs by sulforhodamine B assay; assay type: functional; conditions: SF-539, 48 h
[3] = system: SK-OV-3; assay: Growth inhibition of human SKOV3 cells incubated for 48 hrs by sulforhodamine B assay; assay type: functional; conditions: SK-OV-3, 48 h
[4] = system: NCI-H522; assay: Growth inhibition of human NCI-H522 cells incubated for 48 hrs by sulforhodamine B assay; assay type: functional; conditions: NCI-H522, 48 h
[5] = system: HCT-15; assay: Growth inhibition of human HCT15 cells incubated for 48 hrs by sulforhodamine B assay; assay type: functional; conditions: HCT-15, 48 h
[6] = Growth inhibition of human […] incubated for 48 hrs by sulforhodamine B assay; assay type: functional
[7] = system: SF-295; assay: Growth inhibition of human SF295 cells incubated for 48 hrs by sulforhodamine B assay; assay type: functional; conditions: SF-295, 48 h
[8] = system: RXF 631; assay: Growth inhibition of human RXF631L cells incubated for 48 hrs by sulforhodamine B assay; assay type: functional; conditions: RXF 631, 48 h
[9] = system: NCI-H460; assay: Growth inhibition of human NCI-H460 cells incubated for 48 hrs by sulforhodamine B assay; assay type: functional; conditions: NCI-H460, 48 h
[10] = system: U-251; assay: Growth inhibition of human U251 cells incubated for 48 hrs by sulforhodamine B assay; assay type: functional; conditions: U-251, 48 h
[11] = system: MKN-28; assay: Growth inhibition of human MKN28 cells incubated for 48 hrs by sulforhodamine B assay; assay type: functional; conditions: MKN-28, 48 h
[12] = system: SNB-75; assay: Growth inhibition of human SNB75 cells incubated for 48 hrs by sulforhodamine B assay; assay type: functional; conditions: SNB-75, 48 h
[13] = system: OVCAR-3; assay: Growth inhibition of human OVCAR3 cells incubated for 48 hrs by sulforhodamine B assay; assay type: functional; conditions: OVCAR-3, 48 h
[14] = system: HCC 2998; assay: Growth inhibition of human HCC2998 cells incubated for 48 hrs by sulforhodamine B assay; assay type: functional; conditions: HCC 2998, 48 h
[15] = system: DMS-273; assay: Growth inhibition of human DMS273 cells incubated for 48 hrs by sulforhodamine B assay; assay type: functional; conditions: DMS-273, 48 h
[16] = target: T1, DNA topoisomerase 2-alpha (Homo sapiens, UniProt P11388); assay: Inhibition of recombinant human DNA topoisomerase-2alpha assessed as decrease in relaxation of supercoiled pBR322 DNA after 30 mins by ethidium bromide staining based agarose gel electrophoresis
[17] = system: MKN-7; assay: Growth inhibition of human MKN7 cells incubated for 48 hrs by sulforhodamine B assay; assay type: functional; conditions: MKN-7, 48 h
[18] = system: MCF7; assay: Growth inhibition of human MCF7 cells incubated for 48 hrs by sulforhodamine B assay; assay type: functional; conditions: MCF7, 48 h
[19] = system: OVCAR-8; assay: Growth inhibition of human OVCAR8 cells incubated for 48 hrs by sulforhodamine B assay; assay type: functional; conditions: OVCAR-8, 48 h
[20] = Growth inhibition of human HBC4 cells incubated for 48 hrs by sulforhodamine B assay; assay type: functional; conditions: HBC4, 48 h
[21] = system: HT-29; assay: Growth inhibition of human HT-29 cells incubated for 48 hrs by sulforhodamine B assay; assay type: functional; conditions: HT-29, 48 h
[22] = system: SNB-78; assay: Growth inhibition of human SNB78 cells incubated for 48 hrs by sulforhodamine B assay; assay type: functional; conditions: SNB-78, 48 h
[23] = system: MKN-1; assay: Growth inhibition of human MKN1 cells incubated for 48 hrs by sulforhodamine B assay; assay type: functional; conditions: MKN-1, 48 h
[24] = system: OVCAR-4; assay: Growth inhibition of human OVCAR4 cells incubated for 48 hrs by sulforhodamine B assay; assay type: functional; conditions: OVCAR-4, 48 h
[25] = system: OVCAR-5; assay: Growth inhibition of human OVCAR5 cells incubated for 48 hrs by sulforhodamine B assay; assay type: functional; conditions: OVCAR-5, 48 h
[26] = system: ACHN; assay: Growth inhibition of human ACHN cells incubated for 48 hrs by sulforhodamine B assay; assay type: functional
[27] = system: MKN-45; assay: Growth inhibition of human MKN45 cells incubated for 48 hrs by sulforhodamine B assay; assay type: functional; conditions: MKN-45, 48 h
[28] = system: HCT-116; assay: Growth inhibition of human HCT116 cells incubated for 48 hrs by sulforhodamine B assay; assay type: functional; conditions: HCT-116, 48 h
[29] = Growth inhibition of human HBC5 cells incubated for 48 hrs by sulforhodamine B assay; assay type: functional; conditions: HBC5, 48 h
[30] = system: NCI-H23; assay: Growth inhibition of human NCI-H23 cells incubated for 48 hrs by sulforhodamine B assay; assay type: functional; conditions: NCI-H23, 48 h
[31] = system: A549; assay: Growth inhibition of human A549 cells incubated for 48 hrs by sulforhodamine B assay; assay type: functional; conditions: A549, 48 h
[32] = system: KM12; assay: Growth inhibition of human KM12 cells incubated for 48 hrs by sulforhodamine B assay; assay type: functional; conditions: KM12, 48 h
[33] = system: PC-3; assay: Growth inhibition of human PC3 cells incubated for 48 hrs by sulforhodamine B assay; assay type: functional; conditions: PC-3, 48 h
[34] = system: St-4; assay: Growth inhibition of human St-4 cells incubated for 48 hrs by sulforhodamine B assay; assay type: functional; conditions: St-4, 48 h
[35] = system: DU-145; assay: Growth inhibition of human DU145 cells incubated for 48 hrs by sulforhodamine B assay; assay type: functional; conditions: DU-145, 48 h
[36] = system: MKN-74; assay: Growth inhibition of human MKN74 cells incubated for 48 hrs by sulforhodamine B assay; assay type: functional; conditions: MKN-74, 48 h
[37] = system: LOX IMVI; assay: Growth inhibition of human LOXIMVI cells incubated for 48 hrs by sulforhodamine B assay; assay type: functional
[38] = system: DMS-114; assay: Growth inhibition of human DMS114 cells incubated for 48 hrs by sulforhodamine B assay; assay type: functional; conditions: DMS-114, 48 h
[39] = Growth inhibition of human BSY1 cells incubated for 48 hrs by sulforhodamine B assay; assay type: functional; conditions: BSY-1, 48 h
[40] = system: SF-268; assay: Growth inhibition of human SF268 cells incubated for 48 hrs by sulforhodamine B assay; assay type: functional; conditions: SF-268, 48 h
[41] = target: T1, DNA topoisomerase 2-alpha; assay: Poison activity at recombinant human DNA topoisomerase-2alpha assessed as linear DNA formation using supercoiled pBR322 DNA as substrate at 200 uM after 30 mins by ethidium bromide staining based agarose gel electrophoresis
Method in brief: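 Cleavage reactions: 200 ng pBR322, 6 U topo II, 30 mM Tris-HCl pH 7.6, 60 mM NaCl, 8 mM MgCl2, 3 mM ATP, 15 mM mercaptoethanol, drug in 10% DMSO; 37 °C, 30 min; SDS/proteinase K 60 min, 37 °C; 1% agarose in TBE with 0.1% SDS and ethidium bromide; linear DNA scored.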

[42] = target: DNA topoisomerase 1 (Homo sapiens) (UniProt P11387); assay: Inhibition of human placenta DNA topoisomerase-1 assessed as decrease in relaxation of supercoiled pUC19 DNA at 200 uM after 30 mins by ethidium bromide staining based agarose gel electrophoresis
[43] = target: T1, DNA topoisomerase 2-alpha; assay: Inhibition of recombinant human DNA topoisomerase-2alpha assessed as decrease in relaxation of supercoiled pBR322 DNA at 100 uM after 30 mins by ethidium bromide staining based agarose gel electrophoresis
Method in brief: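 Topo II relaxation of supercoiled pBR322 (198 ng) with 1 U enzyme, 50 mM Tris-HCl pH 8, 120 mM KCl, 10 mM MgCl2, 0.5 mM ATP, 0.5 mM DTT, drug in <10% DMSO; 37 °C for 30 min; products run on 1% agarose in TAE, ethidium-stained, scanned; supercoiled DNA area quantified.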

T1 sequence (P11388 whole entry): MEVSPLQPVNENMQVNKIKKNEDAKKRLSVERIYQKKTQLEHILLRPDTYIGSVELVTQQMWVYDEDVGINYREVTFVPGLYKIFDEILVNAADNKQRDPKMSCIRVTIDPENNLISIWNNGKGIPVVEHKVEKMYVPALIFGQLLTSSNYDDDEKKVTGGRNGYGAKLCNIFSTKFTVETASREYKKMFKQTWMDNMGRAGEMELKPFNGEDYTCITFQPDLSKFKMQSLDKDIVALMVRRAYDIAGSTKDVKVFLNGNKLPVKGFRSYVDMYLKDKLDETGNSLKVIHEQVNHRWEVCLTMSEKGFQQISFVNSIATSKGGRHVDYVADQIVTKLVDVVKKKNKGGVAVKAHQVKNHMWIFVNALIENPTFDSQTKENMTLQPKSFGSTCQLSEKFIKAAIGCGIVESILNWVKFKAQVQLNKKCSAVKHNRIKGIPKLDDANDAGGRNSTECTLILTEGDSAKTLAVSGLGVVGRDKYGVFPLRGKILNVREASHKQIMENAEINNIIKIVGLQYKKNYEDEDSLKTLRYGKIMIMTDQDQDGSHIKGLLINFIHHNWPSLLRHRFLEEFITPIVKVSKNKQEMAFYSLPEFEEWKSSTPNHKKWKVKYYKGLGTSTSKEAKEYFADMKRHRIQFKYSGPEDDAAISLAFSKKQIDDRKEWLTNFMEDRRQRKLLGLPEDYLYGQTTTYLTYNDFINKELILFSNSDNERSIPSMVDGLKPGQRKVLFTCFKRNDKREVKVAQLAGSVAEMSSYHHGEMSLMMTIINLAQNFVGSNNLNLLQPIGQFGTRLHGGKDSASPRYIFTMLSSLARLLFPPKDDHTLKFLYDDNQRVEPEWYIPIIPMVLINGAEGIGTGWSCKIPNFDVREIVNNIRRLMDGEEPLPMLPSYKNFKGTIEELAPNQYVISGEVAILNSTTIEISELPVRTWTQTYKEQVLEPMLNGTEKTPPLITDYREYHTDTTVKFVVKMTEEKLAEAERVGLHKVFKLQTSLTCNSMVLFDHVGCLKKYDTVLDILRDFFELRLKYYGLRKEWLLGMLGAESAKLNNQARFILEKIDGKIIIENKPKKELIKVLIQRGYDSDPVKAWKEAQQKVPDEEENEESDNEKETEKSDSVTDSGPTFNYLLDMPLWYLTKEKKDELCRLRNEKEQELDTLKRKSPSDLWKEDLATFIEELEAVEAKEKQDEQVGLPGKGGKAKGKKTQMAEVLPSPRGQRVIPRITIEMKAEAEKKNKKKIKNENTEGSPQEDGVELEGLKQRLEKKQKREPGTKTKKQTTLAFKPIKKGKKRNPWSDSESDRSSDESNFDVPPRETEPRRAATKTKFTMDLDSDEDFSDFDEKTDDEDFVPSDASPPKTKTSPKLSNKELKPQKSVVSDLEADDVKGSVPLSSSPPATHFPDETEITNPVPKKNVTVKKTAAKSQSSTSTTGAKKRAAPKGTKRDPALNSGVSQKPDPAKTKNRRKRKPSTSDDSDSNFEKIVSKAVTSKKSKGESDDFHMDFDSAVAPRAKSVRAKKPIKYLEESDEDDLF
Sequence of DNA topoisomerase 1 (Homo sapiens) (P11387 whole entry): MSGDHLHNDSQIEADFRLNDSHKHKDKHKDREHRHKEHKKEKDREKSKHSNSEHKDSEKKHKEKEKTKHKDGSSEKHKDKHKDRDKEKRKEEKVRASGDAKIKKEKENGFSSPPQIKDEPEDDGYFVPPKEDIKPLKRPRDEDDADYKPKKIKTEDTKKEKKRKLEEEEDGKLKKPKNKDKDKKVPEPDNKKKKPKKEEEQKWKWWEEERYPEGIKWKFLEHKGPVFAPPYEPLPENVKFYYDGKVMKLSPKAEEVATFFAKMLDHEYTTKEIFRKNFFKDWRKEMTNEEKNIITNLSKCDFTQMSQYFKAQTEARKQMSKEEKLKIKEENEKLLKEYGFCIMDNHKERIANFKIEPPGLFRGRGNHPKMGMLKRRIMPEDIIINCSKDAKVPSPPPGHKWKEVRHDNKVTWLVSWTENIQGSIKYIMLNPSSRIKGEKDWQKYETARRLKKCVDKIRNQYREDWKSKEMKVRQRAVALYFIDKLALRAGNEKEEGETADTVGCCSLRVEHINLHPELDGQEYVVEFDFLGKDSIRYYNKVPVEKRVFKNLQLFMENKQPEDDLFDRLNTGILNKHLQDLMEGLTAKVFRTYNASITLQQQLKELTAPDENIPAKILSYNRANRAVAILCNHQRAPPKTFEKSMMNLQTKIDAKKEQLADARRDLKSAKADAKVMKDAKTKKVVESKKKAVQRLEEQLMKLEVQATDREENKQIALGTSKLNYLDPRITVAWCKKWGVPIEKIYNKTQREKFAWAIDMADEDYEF

GI50 [1]: 3.39 µM
GI50 [3]: 17 µM
GI50 [4]: 5.62 µM
GI50 [5]: 9.12 µM
GI50 [9]: 5.62 µM
GI50 [10]: 7.41 µM
GI50 [11]: 4.9 µM
GI50 [13]: 11 µM
GI50 [14]: 12.9 µM
IC50 [16]: 18.5 µM
GI50 [17]: 3.02 µM
GI50 [18]: 4.37 µM
GI50 [19]: 8.32 µM
GI50 [21]: 6.17 µM
GI50 [23]: 5.01 µM
GI50 [24]: 4.9 µM
GI50 [25]: 12.9 µM
GI50 [26]: 6.76 µM
GI50 [27]: 8.32 µM
GI50 [28]: 5.75 µM
GI50 [30]: 11 µM
GI50 [31]: 5.37 µM
GI50 [33]: 3.63 µM
GI50 [35]: 12 µM
GI50 [36]: 4.27 µM
SMILES: COc1ccc(C2([C@H]3C[C@@H](n4cc(C)c(=O)[nH]c4=O)O[C@@H]3CO[Si](C)(C)C(C)(C)C)SCCCS2)cc1OC
GI50 [2]: 14.1 µM
GI50 [6]: 11 µM
GI50 [7]: 8.32 µM
GI50 [8]: 17 µM
GI50 [12]: 17 µM
GI50 [15]: 4.57 µM
GI50 [20]: 5.01 µM
GI50 [22]: 12.9 µM
GI50 [29]: 5.75 µM
GI50 [32]: 11 µM
GI50 [34]: 12 µM
GI50 [37]: 8.13 µM
GI50 [38]: 5.62 µM
GI50 [39]: 3.31 µM
GI50 [40]: 12.9 µM

SMILES: COc1cc([C@@H]2c3cc4c(cc3[C@@H](O[C@@H]3O[C@@H]5CO[C@@H](C)O[C@H]5[C@H](O)[C@H]3O)[C@H]3COC(=O)[C@H]23)OCO4)cc(OC)c1O
Activity [41]: Active

IC50 [16]: 64.5 µM
SMILES: COc1ccc(C2([C@H]3C[C@H](n4cc(C)c(=O)[nH]c4=O)O[C@@H]3CO)SCCCS2)cc1OC

IC50 [16]: 99.1 µM
SMILES: COc1ccc(C[C@H]2C[C@H](n3cc(C)c(=O)[nH]c3=O)O[C@@H]2CO[Si](C)(C)C(C)(C)C)cc1OC

IC50 [16]: 35.2 µM
SMILES: Cc1cn([C@H]2C[C@H](Cc3ccc(O)c(O)c3)[C@@H](CO[Si](C)(C)C(C)(C)C)O2)c(=O)[nH]c1=O

GI50 [1]: 2 µM
GI50 [3]: 5.25 µM
GI50 [4]: 2.69 µM
GI50 [5]: 4.07 µM
GI50 [9]: 3.63 µM
GI50 [10]: 3.8 µM
GI50 [11]: 3.31 µM
GI50 [13]: 3.72 µM
GI50 [14]: 3.31 µM
IC50 [16]: 8.1 µM
GI50 [17]: 2.29 µM
GI50 [18]: 3.31 µM
GI50 [19]: 3.89 µM
GI50 [21]: 3.89 µM
GI50 [23]: 2.29 µM
GI50 [24]: 2.88 µM
GI50 [25]: 2.88 µM
GI50 [26]: 2.51 µM
GI50 [27]: 3.31 µM
GI50 [28]: 3.63 µM
GI50 [30]: 3.72 µM
inhibition [42]: inactive
GI50 [31]: 4.68 µM
GI50 [33]: 2.29 µM
GI50 [35]: 3.72 µM
GI50 [36]: 3.24 µM
SMILES: COc1ccc(C2([C@H]3C[C@H](n4cc(C)c(=O)[nH]c4=O)O[C@@H]3CO[Si](C)(C)C(C)(C)C)SCCCS2)cc1OC
GI50 [2]: 2.19 µM
GI50 [6]: 3.47 µM
GI50 [7]: 3.72 µM
GI50 [8]: 4.57 µM
GI50 [12]: 10 µM
GI50 [15]: 3.8 µM
GI50 [20]: 3.8 µM
GI50 [22]: 5.5 µM
GI50 [29]: 2.51 µM
GI50 [32]: 4.07 µM
GI50 [34]: 4.47 µM
GI50 [37]: 3.24 µM
GI50 [38]: 3.31 µM
GI50 [39]: 1.82 µM
GI50 [40]: 6.46 µM

IC50 [16]: 137 µM
SMILES: COc1ccc(C[C@H]2CC(=O)O[C@@H]2CO[Si](C)(C)C(C)(C)C)cc1OC

inhibition [43]: inactive
IC50 [16]: 176 µM
inhibition [16]: Dose-dependent effect
inhibition [42]: inactive
SMILES: Cc1cn([C@H]2C[C@H](Cc3ccc(O)c(O)c3)[C@@H](CO)O2)c(=O)[nH]c1=O
Activity [41]: inactive
